Measurements: ChEMBL document CHEMBL1926677, “Further structure-activity relationship studies on 8-substituted-3-[2-(diarylmethoxyethylidenyl)]-8-azabicyclo[3.2.1]octane derivatives at monoamine transporters” (Bioorg Med Chem, 2011)
pKi: −log10 of the molar value.

Legend:
[1] = target: Sodium-dependent serotonin transporter (Rattus norvegicus, UniProt P31652); experiment: Displacement of [3H]citalopram from SERT in Sprague-Dawley rat brain homogenates after 60 mins by liquid scintillation counting; assay type: tissue-based
Summary of the method: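 Midbrain from male Sprague-Dawley rats (200–225 g), frozen, homogenised in 50 mM Tris with 120 mM NaCl, 5 mM KCl (pH 7.4, 25 °C), washed at 20,000 × g. Nonspecific: 1 µM citalopram. GF/B filters in polyethylenimine, liquid scintillation counting.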

Rattus norvegicus [2] = species: Rattus norvegicus; experiment: Selectivity ratio of Ki for SERT in Sprague-Dawley rat brain homogenates to Ki for DAT in Sprague-Dawley rat brain homogenates; assay type: tissue-based
[3] = target: Sodium-dependent dopamine transporter (Rattus norvegicus, UniProt P23977); experiment: Displacement of [3H]WIN35428 from DAT in Sprague-Dawley rat brain homogenates after 1 hr by scintillation counting; assay type: tissue-based
Summary of the method: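 Male Sprague-Dawley rats (200–250 g); caudate-putamen homogenised in ice-cold modified Krebs-HEPES buffer pH 7.4, washed by repeated 20,000 × g spins; fresh membranes ~0.3% w/v (150–300 µg protein). Nonspecific: 100 µM cocaine.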

Rattus norvegicus [4] = species: Rattus norvegicus; experiment: Selectivity ratio of Ki for NET in Sprague-Dawley rat brain cortex membranes to Ki for DAT in Sprague-Dawley rat brain homogenates; assay type: cell membranes; details: Membrane
Transporter = Transporter (Rattus norvegicus, UniProt Q63380); experiment: Displacement of [3H]nisoxetine from NET in Sprague-Dawley rat brain cortex membranes after 1 hr; assay type: cell membranes, Membrane
Summary of the method: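 Rat frontal cortex membranes in 50 mM Tris, 120 mM NaCl, 5 mM KCl, pH 7.4, washed at 50,000 × g, 8 mg wet tissue/tube. 0.5 nM [3H]nisoxetine, 1 h on ice; GF/B filters presoaked in 0.05% PEI. Nonspecific: 1 µM desipramine. Compounds first screened at 1 µM for displacement.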

[5] = Selectivity ratio of DAT over SERT

Sodium-dependent serotonin transporter, sequence (P31652 whole entry): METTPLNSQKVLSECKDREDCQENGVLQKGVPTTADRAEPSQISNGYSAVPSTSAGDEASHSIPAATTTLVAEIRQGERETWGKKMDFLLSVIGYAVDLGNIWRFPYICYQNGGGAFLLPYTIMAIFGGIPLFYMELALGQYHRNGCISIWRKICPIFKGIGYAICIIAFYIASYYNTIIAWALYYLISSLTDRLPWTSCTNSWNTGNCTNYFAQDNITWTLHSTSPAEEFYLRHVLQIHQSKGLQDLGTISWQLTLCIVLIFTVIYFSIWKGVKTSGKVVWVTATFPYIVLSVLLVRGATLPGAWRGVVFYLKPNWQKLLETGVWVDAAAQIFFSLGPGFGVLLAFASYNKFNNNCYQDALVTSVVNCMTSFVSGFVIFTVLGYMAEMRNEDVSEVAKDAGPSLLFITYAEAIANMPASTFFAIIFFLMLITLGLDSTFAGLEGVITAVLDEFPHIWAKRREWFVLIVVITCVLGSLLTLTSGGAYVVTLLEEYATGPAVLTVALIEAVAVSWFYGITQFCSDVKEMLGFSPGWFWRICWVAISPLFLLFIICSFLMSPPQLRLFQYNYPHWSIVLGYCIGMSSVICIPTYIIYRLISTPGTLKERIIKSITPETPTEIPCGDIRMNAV
Sodium-dependent dopamine transporter, sequence (P23977 whole entry): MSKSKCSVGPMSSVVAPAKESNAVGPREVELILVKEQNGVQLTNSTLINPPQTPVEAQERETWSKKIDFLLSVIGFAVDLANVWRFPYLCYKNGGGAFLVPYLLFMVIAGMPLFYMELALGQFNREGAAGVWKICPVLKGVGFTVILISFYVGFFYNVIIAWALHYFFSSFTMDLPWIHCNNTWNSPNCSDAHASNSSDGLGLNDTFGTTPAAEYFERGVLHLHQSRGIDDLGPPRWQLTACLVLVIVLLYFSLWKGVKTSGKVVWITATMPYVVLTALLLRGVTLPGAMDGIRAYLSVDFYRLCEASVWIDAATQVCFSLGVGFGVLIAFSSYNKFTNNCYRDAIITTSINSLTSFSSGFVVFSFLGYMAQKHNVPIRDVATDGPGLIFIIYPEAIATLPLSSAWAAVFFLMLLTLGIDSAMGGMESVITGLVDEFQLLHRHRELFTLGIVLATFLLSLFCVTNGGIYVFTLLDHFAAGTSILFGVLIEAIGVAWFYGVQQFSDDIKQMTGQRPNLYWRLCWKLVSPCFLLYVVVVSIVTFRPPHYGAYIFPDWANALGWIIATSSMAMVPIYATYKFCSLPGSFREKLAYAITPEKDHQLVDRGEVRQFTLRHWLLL
Transporter, sequence (Q63380 whole entry): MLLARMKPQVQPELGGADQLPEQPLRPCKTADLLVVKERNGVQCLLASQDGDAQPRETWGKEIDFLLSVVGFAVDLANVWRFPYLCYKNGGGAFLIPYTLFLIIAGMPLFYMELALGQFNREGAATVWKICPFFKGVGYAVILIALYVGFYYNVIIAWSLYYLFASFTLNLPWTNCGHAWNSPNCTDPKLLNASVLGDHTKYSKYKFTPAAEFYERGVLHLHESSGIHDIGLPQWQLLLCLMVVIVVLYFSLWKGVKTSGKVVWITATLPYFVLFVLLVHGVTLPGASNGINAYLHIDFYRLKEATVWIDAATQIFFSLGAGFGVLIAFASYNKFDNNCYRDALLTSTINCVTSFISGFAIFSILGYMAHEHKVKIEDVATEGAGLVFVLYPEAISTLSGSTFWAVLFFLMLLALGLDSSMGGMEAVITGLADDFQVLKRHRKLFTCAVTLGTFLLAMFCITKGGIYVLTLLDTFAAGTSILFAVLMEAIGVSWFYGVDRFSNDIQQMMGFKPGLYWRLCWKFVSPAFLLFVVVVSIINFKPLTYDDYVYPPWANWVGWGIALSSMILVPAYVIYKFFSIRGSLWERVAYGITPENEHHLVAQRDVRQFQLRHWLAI

Row | SMILES | pKi [1] | Ratio Ki (Rattus norvegicus [2]) | pKi [3] | Ratio Ki (Rattus norvegicus [4]) | pKi (Transporter) | Ratio [5]
1 | Fc1ccc(C(OC/C=C2\C[C@H]3CC[C@@H](C2)N3Cc2ccccc2)c2ccc(F)cc2)cc1 | 5.65 |  |  |  |  | 
2 | Cc1ccc(CN2[C@@H]3CC[C@H]2C/C(=C/COC(c2ccc(F)cc2)c2ccc(F)cc2)C3)cc1 | 6.39 | 68 | 8.21 | 450 | 5.56 | 
3 | C=CCN1[C@@H]2CC[C@H]1C/C(=C/COC(c1ccc(F)cc1)c1ccc(F)cc1)C2 | 5.46 | 167 | 7.68 | 149 | 5.51 | 
4 | Fc1ccc(CN2[C@@H]3CC[C@H]2C/C(=C/COC(c2ccc(F)cc2)c2ccc(F)cc2)C3)cc1 | 5.94 | 234 | 8.31 | 643 | 5.50 | 
5 | Fc1ccc(C(OC/C=C2\C[C@H]3CC[C@@H](C2)N3Cc2ccc(Cl)cc2)c2ccc(F)cc2)cc1 | 6.18 | 168 | 8.41 | 1360 | 5.28 | 
6 | CCCN1[C@@H]2CC[C@H]1C/C(=C/COC(c1ccc(F)cc1)c1ccc(F)cc1)C2 | 5.26 | 133 | 7.39 | 69 | 5.55 | 
7 | C=CCN1[C@@H]2CC[C@H]1C/C(=C/COC(c1ccccc1)c1ccccc1)C2 |  |  | 6.84 |  |  | 
8 | C(/COC(c1ccccc1)c1ccccc1)=C1/C[C@H]2CC[C@@H](C1)N2Cc1ccccc1 | 5.27 | 113 | 7.32 | 29 | 5.86 | 300
9 | C(/COC(c1ccccc1)c1ccccc1)=C1/C[C@H]2CC[C@@H](C1)N2CC1CC1 |  |  | 6.77 |  |  | 
10 | Fc1ccc(CN2[C@@H]3CC[C@H]2C/C(=C/COC(c2ccccc2)c2ccccc2)C3)cc1 | 5.39 | 585 | 8.15 | 477 | 5.48 | 
11 | CN1[C@@H]2CC[C@H]1C/C(=C/COC(c1ccccc1)c1ccccc1)C2 |  |  | 6.89 |  |  | 300
12 | CCN1[C@@H]2CC[C@H]1C/C(=C/COC(c1ccc(F)cc1)c1ccc(F)cc1)C2 | 5.22 | 149 | 7.40 | 89 | 5.45 | 
13 | Fc1ccc(C(OC/C=C2\C[C@H]3CC[C@@H](C2)N3CC2CC2)c2ccc(F)cc2)cc1 | 5.37 | 1060 | 8.40 | 625 | 5.60 | 
14 | C#CCN1[C@@H]2CC[C@H]1C/C(=C/COC(c1ccccc1)c1ccccc1)C2 |  |  | 6.27 |  |  | 
15 | Fc1ccc(C(OC/C=C2\C[C@H]3CC[C@@H](C2)N3CCCc2ccccc2)c2ccc(F)cc2)cc1 |  |  |  |  |  | 300
16 | CCCN1[C@@H]2CC[C@H]1C/C(=C/COC(c1ccccc1)c1ccccc1)C2 |  |  | 6.61 |  |  | 
17 | CCN1[C@@H]2CC[C@H]1C/C(=C/COC(c1ccccc1)c1ccccc1)C2 |  |  | 6.54 |  |  | 
18 | C(/COC(c1ccccc1)c1ccccc1)=C1/C[C@H]2CC[C@@H](C1)N2CCCc1ccccc1 |  |  |  |  |  | 300
19 | Clc1ccc(CN2[C@@H]3CC[C@H]2C/C(=C/COC(c2ccccc2)c2ccccc2)C3)cc1 | 6.26 | 72 | 8.12 | 554 | 5.57 | 
20 | CN1[C@@H]2CC[C@H]1C/C(=C/COC(c1ccc(F)cc1)c1ccc(F)cc1)C2 |  |  | 7.72 |  |  | 300
21 | Cc1ccc(CN2[C@@H]3CC[C@H]2C/C(=C/COC(c2ccccc2)c2ccccc2)C3)cc1 | 6.13 | 57 | 7.89 | 136 | 5.75 | 
